The source made the active and inactive calls.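 How the source made its calls, unless noted: active means mean duplicate potentiation above the buffer control mean plus 5 SD of buffer wells; inactive means the rest.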

Drawing on PubChem BioAssay, this text covers outcome, potentiation and activation for 28 molecules.

The nature of assay [1]: nonspecific flux increase, KCNQ1-free cells – parental CHO cells, counter-screen for KCNQ1 potentiator project (AID 493006;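 active means duplicate-averaged activation above buffer control mean plus 5 SD of those controls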;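 on activation: fluorescence ratio of max minus min over baseline after K+ and Tl+ depolarization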). The conditions noted are these: parental CHO-K1 cells, FluxOR thallium flux, at 10 µM; active compounds read high. A digest of the protocol:
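Material: parental CHO-K1 cells, FluxOR dye-loaded; Also added: Potassium/thallium depolarization pulse; Schedule: overnight 37 °C plating, 90 min dye, 20 min dark compound; Signal: kinetic FluxOR fluorescence, 10 s baseline, 110 s after stimulus.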

For assay [2], the target named is Potassium voltage-gated channel subfamily KQT member 1 (Homo sapiens) (UniProt P51787). Put plainly: enhancement of KCNQ1 channel thallium flux – FluxOR thallium flux, CHO cells, duplicates, confirmation (AID 493007;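 active means potentiation averaged over duplicate wells exceeding buffer-only control mean by more than 3 SD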;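 on outcome: cells depolarized by a potassium plus thallium sulfate stimulus after compound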). The conditions noted are these: KCNQ1 cell line, FluxOR thallium flux fluorescence, at 10 µM; active compounds read high, % of reference activator effect, buffer zero. In a few lines: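 System: KCNQ1-expressing CHO cell line; technique: kinetic thallium influx fluorescence with FluxOR dye, 10 s baseline, 110 s post-stimulus; timing: dye 90 min then compound 20 min, both at room temperature; controls: buffer-only wells as 0% and R-L3 activator as 100%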

Assay [3] addresses Potassium voltage-gated channel subfamily KQT member 2 (Rattus norvegicus) (UniProt O88943). Put plainly: KCNQ2 thallium flux enhancement – KCNQ2-CHO-K1 cells, selectivity assay for KCNQ1 potentiator project (AID 493009).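 Further: assay conditions were tuned for KCNQ1 rather than KCNQ2 modulators; signal is max minus min fluorescence divided by baseline after thallium stimulus.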 The conditions noted are these: FluxOR thallium flux fluorescence, at 10 µM; active compounds read high, scaled: buffer 0, activator control 100.
Assay [4] addresses Potassium voltage-gated channel subfamily KQT member 1 (Homo sapiens) (UniProt P51787). Put plainly: KCNQ1 activators by electrophysiology – IonWorks patch clamp, KCNQ1-CHO cells, orthogonal assay for KCNQ1 potentiator project, confirmation (AID 493184;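 active means current rise at least 3 SD above the untreated control mean in each of two repeat wells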). The conditions noted are these: automated patch clamp current, at 10 µM; active compounds read high. A digest of the protocol: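 Test system: KCNQ1-expressing CHO cells. Medium: pH 7.4 external bath. Probe or stimulus: voltage step from -90 mV holding to +40 mV, 2,000 ms. Compound: 10 µM final, single point. Detection: automated perforated-patch electrophysiology. Read-out: percent current increase versus pre-compound level. Repeats: two replicates.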
Background: The patch-clamp technique gives a direct electrical read-out from membranes.

Sequence of Potassium voltage-gated channel subfamily KQT member 2 (Rattus norvegicus) (O88943 whole entry, looked up): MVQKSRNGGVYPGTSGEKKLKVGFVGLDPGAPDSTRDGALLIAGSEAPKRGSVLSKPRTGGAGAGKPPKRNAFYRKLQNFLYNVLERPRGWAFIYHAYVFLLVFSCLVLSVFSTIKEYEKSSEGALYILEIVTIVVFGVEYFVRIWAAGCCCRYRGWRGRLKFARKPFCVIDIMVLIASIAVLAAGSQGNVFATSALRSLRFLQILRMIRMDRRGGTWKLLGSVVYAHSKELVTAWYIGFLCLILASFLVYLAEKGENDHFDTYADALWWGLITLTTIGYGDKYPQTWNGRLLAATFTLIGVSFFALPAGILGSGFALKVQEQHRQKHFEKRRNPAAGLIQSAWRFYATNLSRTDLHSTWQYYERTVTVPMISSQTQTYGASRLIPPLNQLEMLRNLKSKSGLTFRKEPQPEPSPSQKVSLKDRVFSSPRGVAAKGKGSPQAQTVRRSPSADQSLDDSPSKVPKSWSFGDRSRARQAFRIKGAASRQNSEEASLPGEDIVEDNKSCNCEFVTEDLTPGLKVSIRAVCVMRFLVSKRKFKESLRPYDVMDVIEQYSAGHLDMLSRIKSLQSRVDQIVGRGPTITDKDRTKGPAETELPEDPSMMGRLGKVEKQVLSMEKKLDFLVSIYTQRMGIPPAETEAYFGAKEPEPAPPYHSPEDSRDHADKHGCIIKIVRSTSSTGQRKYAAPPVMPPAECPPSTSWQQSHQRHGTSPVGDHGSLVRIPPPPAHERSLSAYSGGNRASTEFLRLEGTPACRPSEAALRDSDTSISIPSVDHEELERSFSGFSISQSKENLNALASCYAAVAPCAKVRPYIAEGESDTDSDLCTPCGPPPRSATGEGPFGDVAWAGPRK
Sequence of Potassium voltage-gated channel subfamily KQT member 1 (Homo sapiens) (P51787 whole entry, looked up): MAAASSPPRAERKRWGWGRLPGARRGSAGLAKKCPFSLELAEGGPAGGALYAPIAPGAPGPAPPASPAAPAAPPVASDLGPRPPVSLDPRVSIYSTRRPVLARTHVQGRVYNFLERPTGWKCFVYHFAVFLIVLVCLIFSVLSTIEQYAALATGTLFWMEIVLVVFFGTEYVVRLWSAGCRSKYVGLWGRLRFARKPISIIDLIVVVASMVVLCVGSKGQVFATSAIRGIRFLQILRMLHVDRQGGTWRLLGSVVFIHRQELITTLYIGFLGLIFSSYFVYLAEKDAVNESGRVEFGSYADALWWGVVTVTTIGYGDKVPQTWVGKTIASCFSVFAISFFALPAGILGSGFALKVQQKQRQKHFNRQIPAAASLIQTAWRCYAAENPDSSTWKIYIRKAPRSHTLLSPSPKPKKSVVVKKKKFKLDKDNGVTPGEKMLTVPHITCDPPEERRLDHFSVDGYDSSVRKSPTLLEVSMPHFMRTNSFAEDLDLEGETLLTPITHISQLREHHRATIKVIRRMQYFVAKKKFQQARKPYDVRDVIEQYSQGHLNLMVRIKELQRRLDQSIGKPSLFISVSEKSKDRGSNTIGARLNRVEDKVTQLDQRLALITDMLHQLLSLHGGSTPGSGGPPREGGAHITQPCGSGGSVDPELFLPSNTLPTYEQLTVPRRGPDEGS

`CC(Sc1nnnn1-c1ccc(O)cc1)C(=O)NC1CCCCC1C` (configuration not stated): the outcome in assay [1], in assay [2], in assay [3] and in assay [4] was inactive.
`S=c1nc(-c2ccc(Br)cc2)oc2c1CCCC2`: the outcome in assay [1], in assay [3] and in assay [4] was inactive. In assay [2], the potentiation is 37% (active).
Take `Cc1ccc(C(=O)N2CCNC(=O)C2CC(=O)Nc2ccc(F)cc2)cc1C` (configuration not stated): the outcome in assay [1], in assay [3] and in assay [4] was inactive. The potentiation in assay [2] was 37.5% (active).
Regarding `CCCCC(=O)N(c1ccc(OCC)cc1)C1C=CS(=O)(=O)C1` (configuration not stated), the outcome in assay [1], in assay [2], in assay [3] and in assay [4] was inactive.
In the case of `C1=Nc2ccccc2CN1c1ccccc1`, the outcome in assay [1], in assay [2], in assay [3] and in assay [4] was inactive.
Turning to `O=c1c(O)c(-c2cccs2)oc2ccc(Cl)cc12`, in assay [1], the activation was 570% (active). The potentiation was 128% (active) in assay [2] and 553% (active) in assay [3]. For the same molecule, in assay [4], the result was inactive.
On to `C=CCn1c(O)c(N=NC(=S)Nc2cccc(C)c2)c2ccccc21`, for which the activation in assay [1] was 225% (active). Further, the values for the potentiation in assay [2] and in assay [3] were 77% (active) and 286% (active), respectively. Also, the outcome in assay [4] was inactive.
For `CC(/C=N/NC(=O)c1cc(-c2cccs2)[nH]n1)=C\c1ccccc1`, in assay [1], the activation was 184% (active). Besides, the values for the potentiation in assay [2] and in assay [3] were 116% (active) and 250% (active), respectively. Also, the result in assay [4] was inactive.
Turning to `O=C(NCc1ccc(F)cc1)C1CCC(CNS(=O)(=O)c2ccccc2)CC1` (configuration not stated), the outcome in assay [1], in assay [2], in assay [3] and in assay [4] was inactive.
As to `Cc1cccc(NC(=O)c2cccnc2)c1`, the outcome in assay [1], in assay [2], in assay [3] and in assay [4] was inactive.
On to `CCN1c2ccccc2-c2nc3ccccc3n2C1c1cccnc1` (configuration not stated), for which the outcome in assay [1], in assay [2], in assay [3] and in assay [4] was inactive.
In the case of `CCCNC(=O)C(=O)N/N=C/c1cccs1`, the outcome in assay [1], in assay [3] and in assay [4] was inactive. Moreover, in assay [2], the potentiation was 24.5% (active).
With `Cc1ccc(-c2csc3nc[nH]c(=S)c23)cc1`, the activation in assay [1] was 308% (active). Also, the potentiation in assay [2] is 124% (active); in assay [3] it was 300% (active). Moreover, in assay [4], the result was inactive.
Turning to `Cc1cccc(-n2c(=S)[nH]c3sc4c(c3c2=O)CCc2ccccc2-4)c1`, the activation in assay [1] was 240% (active). Further, the potentiation was 149% (active) in assay [2] and 330% (active) in assay [3]. Besides, the result in assay [4] was inactive.
For `CC(C)(C)NCC(O)COc1ccccc1C(C)(C)C` (configuration not stated), the outcome in assay [1], in assay [2], in assay [3] and in assay [4] was inactive.
Consider `COc1ccccc1NS(=O)(=O)c1cc(NC(=O)c2cnccn2)ccc1N1CCOCC1`, for which the activation in assay [1] is 222% (active). For the same molecule, the potentiation in assay [2] was 54% (active); in assay [3] it was 248% (active). Besides, the result in assay [4] was inactive.
As for `CCOC(=O)c1c(NC(=S)NC)sc2c1CC(C)(C)SC2`, the activation in assay [1] is 498% (active). Also, the potentiation was 126% (active) in assay [2] and 444% (active) in assay [3]. Besides, in assay [4], the result was inactive.
Take `O=C1c2ccccc2C2(c3cc(C(F)(F)F)cc(C(F)(F)F)c3)NCCN12` (configuration not stated): the result in assay [1], in assay [2], in assay [3] and in assay [4] was inactive.
Regarding `CCCc1nc(SCC(=O)Nc2cc(Cl)ccc2OC)c2c(=O)n(C)c(=O)n(C)c2n1`, the outcome in assay [1], in assay [2], in assay [3] and in assay [4] was inactive.
As to `CCOC(=O)c1cnc(SCC(=O)Nc2nc(C)c(C)s2)nc1N`, the outcome in assay [1], in assay [2], in assay [3] and in assay [4] was inactive.
Turning to `Oc1ccc(C[C@@H]2CNCCN2CCc2cc(C(F)(F)F)cc(C(F)(F)F)c2)cc1`, the outcome in assay [1], in assay [2], in assay [3] and in assay [4] was inactive.
As to `CCOC(=O)c1oc2c(CN3CCCCC3C)c(O)ccc2c(=O)c1-c1ccc(OC)c(OC)c1` (configuration not stated), the outcome in assay [1], in assay [2], in assay [3] and in assay [4] was inactive.
As for `CCOC(=O)C(C)Oc1cccc2c(=O)n(CC(=O)NCc3ccc4c(c3)OCO4)ccc12` (configuration not stated), the result in assay [1], in assay [2], in assay [3] and in assay [4] was inactive.
Take `O=C(c1ccc(Cl)cc1)c1c[nH]c(C(=O)C(Cl)(Cl)Cl)c1`: the result in assay [1], in assay [2], in assay [3] and in assay [4] was inactive.
As for `CC1CCCC(NC(=S)NC(=O)c2cncc(Br)c2)C1C` (configuration not stated), the result in assay [1], in assay [3] and in assay [4] was inactive. Further, the potentiation in assay [2] was 32% (active).
Consider `CCOC(=O)c1cc2c(=O)n3ccccc3nc2n(CCCOC)c1=NC(=O)c1ccncc1`, for which the outcome in assay [1], in assay [2], in assay [3] and in assay [4] was inactive.
Consider `O=C(NN=C1CCCC1)c1n[nH]c2c1CCC2`, for which the activation in assay [1] was 196% (active). For the same molecule, the potentiation is 35% (active) in assay [2] and 178% (active) in assay [3]. Further, the outcome in assay [4] was inactive.
`CC1CCC(n2c(=S)[nH]c3ccccc3c2=O)CC1` (configuration not stated): the activation in assay [1] was 234% (active). Moreover, the values for the potentiation in assay [2] and in assay [3] were 70% (active) and 243% (active), respectively. Besides, the outcome in assay [4] was inactive.
